Compound activity (PubChem)
A selection: hits, their analogues and other compounds. The true share with any hit is near 9.8%.
PMI act satM6P: PMI (human) activation, high substrate. hit rate 0.34% among 190,000. AID 1216. activation factor at 20 µM. coupled PMI enzyme assay, resazurin fluorescence, 20 min; hits give high values; 1 = untreated enzyme, 0 = substrate-free blank;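 active means activation factor of 2 or more at 20 µM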
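Material: human phosphomannose isomerase with PGI, G6PDH, diaphorase coupling enzymes / Reagent: Man-6-P substrate 1.0 mM / Dosing: single compound dose of 20 µM, 1% DMSO final / Incubation: enzyme reaction with compound 20 min at room temperature / Signal: resorufin fluorescence (Ex 544/Em 590 nm) from resazurin via diaphorase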
WT yeast gro inh: growth inhibition of WT yeast, mitochondrial fusion screen; AID 1362; mitochondrial fusion phenotypic screen, WT strain; hit rate 2.1% among 190,000; inhibition, % at 10 µM; in the data active means inhibition above about 58%; tested in S. cerevisiae
L major viab: inhibitors of Leishmania major promastigote growth. AID 1063. inhibition, % at 10 µM. Leishmania major promastigotes, resazurin fluorescence viability. hit rate 9% among 200,000; in the data active means inhibition above about 50%;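 further: promastigotes grown with compound for 44 hours at 28 °C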
Rad51 HR inh: Rad51 (human) homologous recombination inhibition. Q06609. hRad51 DNA strand exchange, fluorescence dequenching. inhibition, % at 10 µM. hit rate 0.085% among 200,000. AID 1385;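 active means inhibition above 40% at the single screening dose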;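 further: 0% = DMSO control wells and 100% = blanks with heterologous ssDNA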
Target sequence (Q06609 whole entry, looked up): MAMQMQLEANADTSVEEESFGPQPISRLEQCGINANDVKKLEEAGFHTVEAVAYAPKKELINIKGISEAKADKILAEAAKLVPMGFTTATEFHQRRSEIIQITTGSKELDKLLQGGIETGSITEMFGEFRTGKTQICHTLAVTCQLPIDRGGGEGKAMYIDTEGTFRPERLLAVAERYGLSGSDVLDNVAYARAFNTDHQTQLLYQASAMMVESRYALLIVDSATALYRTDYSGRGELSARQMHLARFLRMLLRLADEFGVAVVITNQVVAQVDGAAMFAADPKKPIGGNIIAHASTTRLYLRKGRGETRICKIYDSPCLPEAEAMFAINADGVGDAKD
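Material: Human Rad51 nucleoprotein filaments preassembled on unlabelled ssDNA | Also added: Labelled 47-mer dsDNA for strand exchange | Dosing: Single dose, 10 µM final compound | Schedule: 30-min compound preincubation and 15-min exchange, both room temperature | Technique: Fluorescence dequenching at 485/520 nm | Measure: Percent inhibition relative to plate controls and blanks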
PMI act: phosphomannose isomerase (human) activation. P34949. purified human PMI, coupled resazurin fluorescence, 20 min; hits give high values; 1 = vehicle control, 0 substrate-free wells. activation factor at 20 µM. hit rate 0.005% among 190,000. AID 1214;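 active means activation factor of 2 or more at 20 µM, relative to plate controls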
Calpain2 inh: inhibitors of pig calpain II | purified calpain II, fluorogenic peptide substrate, 30 min | inhibition, % at 16 µM | hit rate 0.37% among 220,000;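 active means inhibition above about 50%, limit read from the data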
* hit, by the source's call; i = inactive; . = not tested or not shown.

SMILES | PMI act satM6P | WT yeast gro inh | L major viab | Rad51 HR inh | PMI act | Calpain2 inh
O=C(O)c1ccccc1/C=N/Nc1nc(N2CCCCC2)nc(N2CCCCC2)n1 | 1 | -6.2 | -9.6 | -2.9 | 1 | 28.0
COc1ccc(NC(=S)NCCc2ccccc2)c(OC)c1 | 0.9 | 48.1 | 7.2 | 0.9 | 0.8 | 29.3
CC1=NN(C(N)=S)C(=O)C1N=Nc1ccccc1C (stereo not drawn) | 1 | 65.3* | 8.2 | 4.4 | 1 | 1.2
CCn1cc(C(=O)NCCCN2CCC(C)CC2)c(=O)c2cc(S(=O)(=O)N3CCCC3)ccc21 | 1 | -3.8 | -2.2 | -5.8 | 1 | 13.8
COC(=O)c1cc(OC)c(OC)cc1NC(=S)N1CCN(C)CC1 | 0.9 | -18.9 | 1.9 | 11.2 | 0.9 | -17.6
CCc1ccc(OCCCC(=O)NCc2ccccc2)cc1 | 1 | -0.7 | -2.6 | 9.8 | 1.1 | 14.9
COc1cc2c(C#N)c(N3CCN(C)CC3)nc(N)c2c(N)n1 | 0.7 | 22.9 | 100.3* | 7.6 | 0.6 | i
O=C(Cn1c(C(=O)NCC2CCCO2)cc2sccc21)c1ccccc1 (stereo not drawn) | 0.9 | -19.6 | 7.9 | 1.7 | 0.9 | -8.9
O=C(Nc1ccc2c(c1)OCCO2)c1cccc(S(=O)(=O)N2CCOCC2)c1 | 1 | -9.8 | -7.8 | 0.5 | 1.1 | 5.8
CCCCCCCCNC(C)C(O)c1ccc(SC(C)C)cc1 (stereo not drawn) | 1 | 98.3* | 100.3* | 2.4 | 1 | 18.8
O=C(Cn1c(C(=O)N2CCN(C3CCCC3)CC2)cc2sccc21)c1ccccc1 | 1 | 0.4 | 93.0* | . | 1.1 | -26.9
Cc1ccccc1-c1nc(P(=O)(c2ccccc2)c2ccccc2)c(N2CCOCC2)o1 | . | . | . | 12.8 | . | -10.2
COCCNC(=O)c1onc(CSc2ccc(C(C)C)cc2)c1C(=O)O | 1 | 10.1 | -7.0 | 7.4 | 0.9 | -48.6
Nc1nc(-c2ccccc2)nc2sc3c(c12)CCCC3 | 0.9 | 5.2 | 60.0* | 9.8 | 0.9 | 0.1
Cc1ccc2nsnc2c1NC(=O)c1cccc([N+](=O)[O-])c1 | 1 | -5.1 | -1.4 | -7.1 | 0.9 | 13.2
Cc1ccc(C(=O)O)cc1N1C(=O)c2cccc3cc(Br)cc(c23)C1=O | 0.9 | -14.7 | -4.2 | . | 0.9 | 65.6*
O=C(c1cc(-c2ccccc2)on1)N1CCN(Cc2ccc3c(c2)OCO3)CC1 | 1 | -16.2 | 90.1* | -0.3 | 0.9 | -0.8
CCOc1ccc(NC(=O)c2cc3cc4ccc(C)cc4nc3o2)cc1 | 1 | -3.0 | 1.6 | -8.5 | 1 | -128.2
Cc1nc2sc3c(c2c(=O)[nH]1)CCCCC3 | . | . | . | 2.8 | . | -14.6
CCOC(=O)c1c(NC(C)=O)sc2c(OC)c(Br)ccc12 | 1 | . | -1.5 | 9.2 | 0.9 | -13.6
O=C(CC(C(=O)N1CCc2ccccc21)n1ccnc1)N1CCc2ccccc2C1 (stereo not drawn) | 0.7 | 0.1 | 100.3* | . | 0.9 | 0.9
Cc1cc(Cl)ccc1Oc1ncc(CN2CCN(c3ccccc3)CC2)s1 | 0.9 | 63.6* | -5.6 | 6.0 | 0.9 | -14.2
O=C(COc1cccc2c1CCN(Cc1ccccc1F)C2=O)N1CCCCC1 | 1.1 | 20.1 | 11.2 | . | 1 | 26.7
CN(Cc1ccc(F)cc1)C(=O)COc1ccccc1-c1ccccc1 | 0.9 | 64.1* | 3.4 | 8.6 | 0.8 | 26.5
CCN1C(=O)/C(=C\N(C)C)S/C1=N\S(=O)(=O)c1ccc(C)cc1 | 1 | -3.6 | 1.9 | 7.6 | 1 | -5.7
SMILES | PMI act satM6P | WT yeast gro inh | L major viab | Rad51 HR inh | PMI act | Calpain2 inh
COC(=O)c1c(NC(NC(C)=O)C(Cl)(Cl)Cl)sc2c1CCCC2 (stereo not drawn) | 0.9 | 51.0 | 26.9 | 8.4 | 0.8 | 54.6*
COc1cccc(C2=CC(c3cccc(OC)c3OC)n3nnnc3N2)c1 (stereo not drawn) | 1.4 | 9.3 | 78.8* | -2.1 | 1.1 | 23.0
O=C(Nc1ccc(N2CCN(C(=O)c3ccccc3)CC2)cc1)c1ccc([N+](=O)[O-])o1 | 0.9 | 29.0 | 100.5* | -23.2 | 0.9 | -9.4
COc1ccc(CNc2ccc(S(N)(=O)=O)cc2)cc1 | 1 | -18.7 | -5.4 | -1.5 | 1 | 0.9
S=C1NC2(CCCCC2)Nc2ccccc21 | 2.5* | 6.6 | -4.8 | 4.0 | 1.7 | -114.3
Cc1cc(C)c2[nH]c(=O)c(CN(Cc3cccs3)C(=S)NCc3ccco3)cc2c1 | 1 | 15.0 | 99.0* | 1.0 | 0.9 | -39.8
COC(=O)c1ccc(N2CCCCC2)c(NS(=O)(=O)c2ccc(C)cc2)c1 | 0.9 | 52.5 | 96.7* | -7.0 | 0.9 | -17.9
O=C(NNc1nc2cc3c(cc2s1)OCO3)c1ccccc1 | 1.1 | 8.9 | 15.3 | . | 1.1 | 14.8
NNC(=O)CNC(c1ccccc1)c1cc(Br)ccc1NC(=O)c1cccc(Cl)c1 (stereo not drawn) | 0.9 | 30.0 | 5.8 | -27.5 | 0.9 | -2.7
COc1ccc(CNC(=O)C(c2ccc(C)cc2)N(Cc2cccs2)C(=O)c2ccc3c(c2)OCCO3)cc1 (stereo not drawn) | 0.9 | 55.2 | 98.9* | 2.5 | 0.8 | -73.4
CCN(CC)C(=O)NC1CC2CCCC(C1)N2Cc1ccccc1 (stereo not drawn) | 1.1 | -9.3 | -0.8 | 0.7 | 1.1 | 2.2
O=C(Nc1ccc(F)cc1)c1sc2cc(C(F)(F)F)cnc2c1-c1cccs1 | 1 | 10.7 | 56.3* | -4.3 | 1 | -159.6
O=C1CC(C(=O)Nc2cccc(F)c2)n2ncnc2N1 (stereo not drawn) | 1.1 | -15.0 | -1.2 | 0.3 | 1.1 | -22.9
OC(COCC(F)(F)C(F)(F)C(F)(F)C(F)F)Cn1c2ccccc2c2ccccc21 (stereo not drawn) | 1 | 91.2* | 86.0* | 1.6 | 0.9 | 29.5
COc1ccc(NC(=O)COC(=O)/C=C/c2ccc(OC)c(S(=O)(=O)N3CCOCC3)c2)cc1 | 1 | -22.9 | 57.1* | -1.3 | 0.9 | -13.8
CN1C(=S)SC(C)(C)C1(C)NO (stereo not drawn) | 1 | 65.4* | 0.5 | . | 1.1 | -23.9
CCCCN(CC)C(=O)CSc1nc2c(sc(=S)n2-c2ccc(OCC)cc2)c(=O)[nH]1 | 1.1 | 1.4 | -4.5 | -8.2 | 1.1 | -15.0
CC1CCCN(C2=C(NS(=O)(=O)c3ccc(Cl)cc3)C(=O)c3ccccc3C2=O)C1 (stereo not drawn) | 1 | 15.2 | 56.2* | -0.7 | 1.3 | -3.7
NC(=O)c1ccc(NC(=O)CCC(=O)N2CCN(S(=O)(=O)c3ccc(Cl)cc3)CC2)cc1 | . | . | . | -17.3 | . | 21.6
CCOc1ccc(C(=O)NC(=S)Nc2ccccc2OC)cc1[N+](=O)[O-] | 1 | 4.7 | -0.5 | 0.9 | 1 | -5.5
COc1ccc(NC(=O)Nc2ccccc2F)cc1Cl | 0.9 | 16.2 | -3.8 | 1.4 | 0.9 | 20.4
